Assay outcomes as filed in PubChem.
Shown are actives, neighbours in structure and some others; about 0.79% of the full set was active somewhere.
PKA-R2B act: activators of human PKA-R2B complex; P22694+P31323; PKA-R2B holoenzyme dissociation, Cy5-IP20 fluorescence polarization; R2B truncated from residue 108, S112A mutant; 0% DMSO only, 100% 113 µM cGMP; AID 504700; activation, % at 11.4 µM; 340,000 tested, 0.079% active;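 active = activation above a cutoff set at the mean over all compounds plus 3 SD, cut at about 18% in these data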;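 also: higher means more holoenzyme dissociation and a rise in polarization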
PKA-R1A act: activates the PKA-R1A holoenzyme complex; PKA-R1A dissociation, Cy5-IP20 fluorescence polarization; scaled: DMSO 0%, 113 µM cGMP 100%; activation, % at 11.4 µM; AID 504707; P00514+P68181; 340,000 tested, 0.083% active;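 active = percent activation above the mean of all tested compounds plus 3 SD, cut at about 19% in these data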;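 also: higher means more PKAc released from R1A so a rise in polarization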
Rin1 Abl inh: inhibitors of human Rin1-Abl protein interaction. P00519+Q13671. TR-FRET Rin1/Abl binding, biochemical. inhibition, % at 7.35 µM. 360,000 tested, 0.4% active; in the data active = inhibition above about 5%, passing the limit was not always enough
UCH37 inh: inhibitors of human deubiquitinating enzyme UCH37 | Q9Y5K5 | purified proteasome/UCH37, Ub-AMC cleavage fluorescence | inhibition, % (test concentration not listed) | 330,000 tested, 0.33% active;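 active = mean inhibition over replicate wells above about 20%, limit read from the data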
Target sequence (Q9Y5K5 whole entry, looked up): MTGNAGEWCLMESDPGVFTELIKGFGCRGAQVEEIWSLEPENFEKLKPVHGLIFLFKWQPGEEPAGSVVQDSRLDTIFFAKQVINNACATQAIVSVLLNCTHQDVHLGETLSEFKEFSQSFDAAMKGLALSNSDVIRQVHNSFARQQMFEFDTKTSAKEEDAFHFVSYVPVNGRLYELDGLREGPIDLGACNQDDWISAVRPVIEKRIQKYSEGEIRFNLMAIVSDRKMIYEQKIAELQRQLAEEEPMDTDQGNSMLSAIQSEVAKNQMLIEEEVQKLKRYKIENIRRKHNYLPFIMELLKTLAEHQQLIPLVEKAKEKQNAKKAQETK
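Material: human UCH37 enzyme supplied as purified proteasome complex. Measure: % inhibition of Ub-AMC cleavage fluorescence. Medium: pH 7.4 Tris-HCl (50 mM) with ovalbumin, ATP-MgCl2, DTT. Times: 30 min preincubation with enzyme, 25 min cleavage at room temperature. Detection: AMC fluorescence intensity at 355/460 nm.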
Rin1-Abl confirm: confirmation of inhibitors of human Rin1-Abl interaction; shares compounds with Rin1 Abl inh; inhibition, % at 7.35 µM; TR-FRET Rin1-Abl binding, purified proteins; AID 602124; 1,300 tested, 49% active
GFP quench: quenches GFP fluorescence, counter-screen for Rin1-Abl inhibitors | shares compounds with Rin1 Abl inh | inhibitors/quenchers counterscreen | inhibition, % at 6.75 µM | 1,300 tested, 8.5% active | AID 602125;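 also: ABL1-eGFP fusion protein alone without its partner RIN1-SBP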
GFP quench DR: quenches GFP in dose response, Rin1-Abl counter-screen | shares compounds with Rin1 Abl inh | GFP fluorescence interference/quenching counterscreen | IC50, µM | 230 tested, under 10 active; call rule not given here;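 also: ABL1-eGFP fusion protein alone without its RIN1 binding partner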
Large screens that a line does not name were inactive (follow-up assays come after a bar, where shown). Rule as the data show it, unless noted: active = inhibition above about 6.5%; inactive = the rest.

S=C(NCc1ccc2c(c1)OCO2)NC1CCN(Cc2ccccc2)CC1	Rin1 Abl inh 10 | Rin1-Abl confirm 11 | GFP quench inactive
CC(/C=N\NC(=O)Cn1cncn1)=C/c1ccc(C(C)C)cc1	none (no result: PKA-R2B act, PKA-R1A act, UCH37 inh)
Cc1[nH]ccc(=O)c1OCc1c(Cl)cccc1Cl	none
CCNc1cc2c(cc1O)CCC1C2CCC2(C)C(O)CCC12 (stereo not given)	Rin1 Abl inh 13 (no result: UCH37 inh) | Rin1-Abl confirm inactive | GFP quench inactive
CN(C(=O)CCc1nnc(-c2ccc(-c3ccccc3)cc2)o1)C1CCOCC1	Rin1 Abl inh 8.8 | Rin1-Abl confirm inactive | GFP quench inactive
O=S(=O)(c1cccc(-n2cnnn2)c1)N1CCOCC1	Rin1 Abl inh 8.9 | Rin1-Abl confirm inactive | GFP quench inactive
COC(=O)c1ccc(CSc2nnc(CNC(=O)COc3ccc(Cl)cc3)o2)o1	Rin1 Abl inh 17 | Rin1-Abl confirm 19 | GFP quench inactive | GFP quench DR inactive
N#Cc1ccc(NC(=O)Nc2ccc(Oc3ccc(NC(=O)Nc4ccc(C#N)cc4)cc3)cc2)cc1	none
CN(/N=C/c1ccc(O)cc1O)c1ncc(C(F)(F)F)cc1Cl	Rin1 Abl inh 8.6 (no result: UCH37 inh) | Rin1-Abl confirm inactive | GFP quench inactive
CC(=O)c1cccc(Nc2nc(-c3ccccc3)nc3ccccc23)c1	none
COc1ccc(NC(=O)C2CCCN(c3ncnc4onc(-c5ccc(F)cc5)c34)C2)cc1 (stereo not given)	Rin1 Abl inh 9.2 | Rin1-Abl confirm inactive | GFP quench inactive
O=C(Cn1ccc(NC(=O)OCc2ccccc2)nc1=O)NCCCN1CCCC1=O	Rin1 Abl inh 12 | Rin1-Abl confirm 6.6 | GFP quench inactive
CCCCN(C)C(=O)c1ccc2c(c1)S(=O)(=O)c1ccccc1C2=O	Rin1 Abl inh 10 | Rin1-Abl confirm inactive | GFP quench inactive
O=C(c1ccccc1)N1CCN(C2CCCCC2)CC1	none
Cc1cc(C)c2c(c1)SC1=NC(c3ccccc3)(C(F)(F)F)NC(=O)N12 (stereo not given)	Rin1 Abl inh 7.0 | Rin1-Abl confirm inactive | GFP quench inactive
O=C(N/N=C/c1cn(Cc2cccc(F)c2)c2ccccc12)c1cc(O)cc(O)c1	Rin1 Abl inh 14 (no result: UCH37 inh) | Rin1-Abl confirm 8.7 | GFP quench 10
OC(CCN1CCCCC1)(c1ccccc1)C1C[C@@H]2C=C[C@H]1C2 (stereo not given in full)	none
N#CC12CCCCC1CC1CCCCC1(C#N)N2Cc1cccnc1 (stereo not given)	Rin1 Abl inh 53 | Rin1-Abl confirm 92 | GFP quench inactive | GFP quench DR inactive
O=C(Cc1cccc2ccccc12)Nc1ccccc1	none
COc1cc(/C=C2/SC(=S)N(Cc3ccccc3)C2=O)cc(Cl)c1O	none (no result: UCH37 inh)
O=C(O)CSc1nnc(COc2ccccc2)n1-c1ccccc1	none
O=C(Cn1ccc(NC(=O)OCc2ccccc2)nc1=O)NCCN1CCOCC1	none
COc1ccc(CNC(=O)c2cccc3c(-c4cnn(C)c4)coc23)cc1OC	Rin1 Abl inh 12 (no result: PKA-R2B act, PKA-R1A act, UCH37 inh) | Rin1-Abl confirm inactive | GFP quench inactive
CCOc1ccc(S(=O)(=O)Nc2ccc(C(=O)N3CC(C)OC(C)C3)cc2)cc1 (stereo not given)	none
C/C(=N/Nc1ccc(C(=O)O)cc1)c1ccc(O)c(O)c1O	Rin1 Abl inh 29 (no result: UCH37 inh) | Rin1-Abl confirm 32 | GFP quench 8.4
COc1ccc(N2CCN(C(=O)c3ccccc3N(C)S(=O)(=O)c3ccccc3)CC2)cc1	none
O=C(c1ccc2nc(-c3ccco3)c(-c3ccco3)nc2c1)N1CCN(c2ccccc2)CC1	none
CCOc1cc2c(cc1O)CCC1C2CCC2(C)C(O)CCC12 (stereo not given)	none (no result: UCH37 inh)
CC(NC(=O)C(=O)c1cn(CC(=O)N2CCOCC2)c2ccccc12)c1ccccc1 (stereo not given)	Rin1 Abl inh 18 | Rin1-Abl confirm inactive | GFP quench inactive
